Assay results as given in ChEMBL document CHEMBL3351816, “Structure-based optimization of a peptidyl inhibitor against calcineurin-nuclear factor of activated T cell (NFAT) interaction” (J Med Chem, 2014).
Calls of active or inactive are those of the source. The rule behind the calls is not given here. Numbered stars: 1 amine (or outer) side, 2 acyl side, 3 side chain; on linkers, the order of the positions; unused ones are H or OH. Square brackets hold non-standard residues; d marks the D form. Peptide text beside a SMILES is read from it. X1 = CC1(C)SC[C@@H](C(=O)[*:2])N1[*:1]; Tle = CC(C)(C)[C@H](N)C(=O)O

Experiments:
[1] = Binding affinity to GST-calcineurin fusion protein substrate docking site (unknown origin) expressed in Escherichia coli BL21 cells by fluorescence anisotropy assay; parameters: species or system Homo sapiens
Outline: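 GST–CN fusion expressed in E. coli BL21, glutathione-Sepharose purified. FA read at ex 485/em 525 nm; KD from fitting FA versus CN concentration with correction for fluorophore–protein interaction.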

Homo sapiens = organism: Homo sapiens; assay: (§1) Inhibition of FITC-labelled […] binding to calcineurin (unknown origin) by modified fluorescence anisotropy assay
[2] = as §1; parameters: species or system Homo sapiens
[3] = test system: GTPase KRas (Homo sapiens), P01116 [G12V]; assay: Binding affinity to K-Ras G12V mutant (unknown origin)
Chain of GTPase KRas (Homo sapiens), P01116 [G12V] (P01116 whole entry G12V): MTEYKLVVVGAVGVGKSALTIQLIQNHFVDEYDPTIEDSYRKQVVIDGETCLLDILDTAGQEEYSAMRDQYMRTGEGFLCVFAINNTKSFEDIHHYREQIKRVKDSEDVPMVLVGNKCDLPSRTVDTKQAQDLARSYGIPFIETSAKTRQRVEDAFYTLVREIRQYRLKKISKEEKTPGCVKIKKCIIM

Serum [4] = assay: Drug metabolism in 25% human serum assessed as compound remaining at 37 degC; type: ADME, cell-free
Outline: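 Peptide incubated in human serum diluted to 25% at 37 °C; remaining intact peptide quantified by HPLC over time up to 6 h.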

Albumin = Albumin (Bos taurus, UniProt P02769); assay: Binding affinity to bovine serum albumin; type: ADME; conditions: cattle, isolated protein
Chain of Albumin (P02769 whole entry, the tested form may be a part): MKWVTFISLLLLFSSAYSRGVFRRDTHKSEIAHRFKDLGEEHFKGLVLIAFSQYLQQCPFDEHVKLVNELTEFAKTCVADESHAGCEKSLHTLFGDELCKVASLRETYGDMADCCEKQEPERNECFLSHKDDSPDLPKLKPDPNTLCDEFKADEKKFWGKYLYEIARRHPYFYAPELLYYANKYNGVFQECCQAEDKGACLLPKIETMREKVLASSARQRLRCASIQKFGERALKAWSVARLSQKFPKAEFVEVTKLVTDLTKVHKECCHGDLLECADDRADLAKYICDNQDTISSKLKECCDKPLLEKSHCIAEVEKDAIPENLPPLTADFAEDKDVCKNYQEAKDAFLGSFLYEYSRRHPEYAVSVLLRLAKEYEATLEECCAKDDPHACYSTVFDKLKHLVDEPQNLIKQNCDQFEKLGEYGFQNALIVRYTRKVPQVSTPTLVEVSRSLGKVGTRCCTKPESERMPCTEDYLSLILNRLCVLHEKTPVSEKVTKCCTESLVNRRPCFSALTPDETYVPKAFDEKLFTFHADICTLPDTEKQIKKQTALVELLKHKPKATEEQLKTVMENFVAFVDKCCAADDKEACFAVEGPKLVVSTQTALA

[5] = molecular target: Growth factor receptor-bound protein 2 (Homo sapiens) (UniProt P62993); assay: Binding affinity to SH2 domain of Grb2 (unknown origin)
Chain of Growth factor receptor-bound protein 2 (Homo sapiens) (P62993 whole entry, looked up, the tested form may be a part): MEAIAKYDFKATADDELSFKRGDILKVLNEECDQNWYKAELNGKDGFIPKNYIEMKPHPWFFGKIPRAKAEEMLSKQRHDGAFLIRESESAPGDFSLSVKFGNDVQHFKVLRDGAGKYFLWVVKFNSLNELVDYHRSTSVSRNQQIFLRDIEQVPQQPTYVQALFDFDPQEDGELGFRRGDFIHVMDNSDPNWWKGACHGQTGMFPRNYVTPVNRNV

HeLa = assay: Inhibition of calcineurin in human HeLa cells assessed as blocked of GFP-NFAT translocation at 500 nM prior to ionomycin treatment by fluorescence based confocal microscopy in presence of ionomycin; type: cell-based
Outline: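 HeLa cells stably expressing GFP–NFAT1 pretreated with R11-conjugated peptide (500 nM), then stimulated with ionomycin. Time-lapse live-cell confocal imaging; increase in nuclear fluorescence after 10 min ionomycin compared with inhibitor-free control (100%). Mean ± SD from at least 30 cells; two-tailed t test.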

[6] = molecular target: T1, Tyrosine-protein phosphatase non-receptor type 1 (Homo sapiens, UniProt P18031); assay: Binding affinity to PTP1B (unknown origin)
T1 sequence (P18031 whole entry): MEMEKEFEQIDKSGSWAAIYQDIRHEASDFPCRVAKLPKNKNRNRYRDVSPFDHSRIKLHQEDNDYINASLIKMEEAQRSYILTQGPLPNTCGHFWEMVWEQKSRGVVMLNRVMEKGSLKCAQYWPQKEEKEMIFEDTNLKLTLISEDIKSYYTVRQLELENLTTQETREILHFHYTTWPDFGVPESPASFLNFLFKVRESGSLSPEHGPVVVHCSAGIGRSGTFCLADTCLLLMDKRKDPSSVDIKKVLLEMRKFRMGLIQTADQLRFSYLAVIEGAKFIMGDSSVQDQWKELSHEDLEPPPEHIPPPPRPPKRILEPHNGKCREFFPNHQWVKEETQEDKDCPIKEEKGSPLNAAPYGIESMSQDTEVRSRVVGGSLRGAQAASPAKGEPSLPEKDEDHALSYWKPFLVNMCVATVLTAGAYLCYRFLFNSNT

[7] = molecular target: Tyrosine-protein phosphatase non-receptor type 6 (Homo sapiens, UniProt P29350); assay: Binding affinity to SHP1 (unknown origin)
Chain of Tyrosine-protein phosphatase non-receptor type 6 (P29350 whole entry): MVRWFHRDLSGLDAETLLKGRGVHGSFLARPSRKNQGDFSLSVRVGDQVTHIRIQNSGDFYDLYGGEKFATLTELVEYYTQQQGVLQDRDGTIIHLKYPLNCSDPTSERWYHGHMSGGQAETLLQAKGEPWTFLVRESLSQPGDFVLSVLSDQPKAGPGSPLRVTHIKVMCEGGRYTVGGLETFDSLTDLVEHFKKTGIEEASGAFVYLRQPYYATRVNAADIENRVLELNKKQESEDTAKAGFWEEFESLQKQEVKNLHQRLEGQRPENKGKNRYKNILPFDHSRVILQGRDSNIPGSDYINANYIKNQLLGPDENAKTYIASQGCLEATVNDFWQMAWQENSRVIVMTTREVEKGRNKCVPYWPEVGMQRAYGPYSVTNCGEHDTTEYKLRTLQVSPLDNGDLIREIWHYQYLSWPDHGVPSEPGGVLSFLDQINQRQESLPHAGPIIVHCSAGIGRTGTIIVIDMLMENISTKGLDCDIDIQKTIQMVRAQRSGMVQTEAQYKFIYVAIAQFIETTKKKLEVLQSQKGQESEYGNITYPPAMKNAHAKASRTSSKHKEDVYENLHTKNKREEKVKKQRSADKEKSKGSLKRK

Serum [8] = assay: Drug metabolism in 25% human serum at 37 degC at 6 hrs; type: ADME, cell-free
Outline: (§2)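 Peptides were incubated in diluted human serum (25%) at 37 °C for up to 6 h. The amount of intact peptide remaining was monitored over time by HPLC.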

[9] = Half life in 25% human serum at 37 degC; type: ADME; outline: as §2

Row | Compound | Kd [1] | inhibition (Homo sapiens) | IC50 [2] | inhibition (HeLa) | also measured
1 | CC[C@H](C)[C@H](NC(=O)[C@@H](NC(=O)[C@@H](NC(=O)[C@@H](NC(=O)[C@@H]1CCCN1C(=O)[C@H](Cc1cnc[nH]1)NC(=O)[C@@H]1CCCN1C(=O)CN)C(C)(C)C)[C@@H](C)CC)C(C)(C)C)C(=O)N[C@H](C(=O)NCC(=O)N1[C@H](C(=O)N[C@@H](Cc2cnc[nH]2)C(=O)N[C@@H](CCC(=O)O)C(=O)N[C@@H](CCC(=O)O)C(=O)O)CSC1(C)C)[C@@H](C)O (H-GPHP[Tle]I[Tle]ITG[X1]HEE-OH) | 0.0026 µM | Dose-dependent effect | 0.11 µM | 95% | Activity [3]: inactive; Stability (Serum [4]): 60%; Activity (Albumin): Not Active; Activity [5]: inactive; Kd [6]: 9 µM; Kd [7]: > 15 µM
2 | CCCOC(=O)CNC(=O)[C@H](CCC(=O)O)NC(=O)[C@H](CCC(=O)O)NC(=O)[C@H](Cc1cnc[nH]1)NC(=O)[C@@H]1CSC(C)(C)N1C(=O)CNC(=O)[C@@H](NC(=O)[C@@H](NC(=O)[C@@H](NC(=O)[C@@H](NC(=O)[C@@H](NC(=O)[C@@H]1CCCN1C(=O)[C@H](Cc1cnc[nH]1)NC(=O)[C@@H]1CCCN1C(=O)CNC(=O)CCSSC[C@H](NC(=O)[C@H](CCCNC(=N)N)NC(=O)[C@H](CCCNC(=N)N)NC(=O)[C@H](CCCNC(=N)N)NC(=O)[C@H](CCCNC(=N)N)NC(=O)[C@H](CCCNC(=N)N)NC(=O)[C@H](CCCNC(=N)N)NC(=O)[C@H](CCCNC(=N)N)NC(=O)[C@H](CCCNC(=N)N)NC(=O)[C@H](CCCNC(=N)N)NC(=O)[C@H](CCCNC(=N)N)NC(=O)[C@H](CCCNC(=N)N)NC(C)=O)C(N)=O)C(C)(C)C)[C@@H](C)CC)C(C)(C)C)[C@@H](C)CC)[C@@H](C)O |  |  |  | 95% | 
3 | H-GPHAVAVAAGPHEE-OH | > 200 µM |  |  |  | 
4 | CC[C@H](C)[C@H](NC(=O)[C@@H](NC(=O)[C@@H]1CCCN1C(=O)[C@H](Cc1cnc[nH]1)NC(=O)[C@@H]1CCCN1C(=O)CN)C(C)C)C(=O)N[C@H](C(=O)N[C@H](C(=O)N[C@H](C(=O)NCC(=O)N1CCC[C@H]1C(=O)N[C@@H](Cc1cnc[nH]1)C(=O)N[C@@H](CCC(=O)O)C(=O)N[C@@H](CCC(=O)O)C(=O)O)C(C)O)[C@@H](C)CC)C(C)C (stereo not given in full) | 0.477 µM | Dose-dependent effect | 4.1 µM |  | Stability (Serum [8]): Unstable; half-life [9]: 1 h
5 | CC[C@H](C)[C@H](NC(=O)[C@@H](NC(=O)[C@@H](NC(=O)[C@@H](NC(=O)[C@@H]1CCCN1C(=O)[C@H](Cc1cnc[nH]1)NC(=O)[C@@H]1CCCN1C(=O)CN)C(C)(C)C)[C@@H](C)CC)C(C)(C)C)C(=O)N[C@H](C(=O)NCC(=O)N1CCC[C@H]1C(=O)N[C@@H](Cc1cnc[nH]1)C(=O)N[C@@H](CCC(=O)O)C(=O)N[C@@H](CCC(=O)O)C(=O)O)[C@@H](C)O (H-GPHP[Tle]I[Tle]ITGPHEE-OH) | 0.043 µM | Dose-dependent effect | 0.28 µM |  | 
